Measured values published in ChEMBL document CHEMBL5058577, “EUbOPEN Chemogenomics Library 2 (Multiplex)” (2022).

Tested on: HEK-293T
Assay: Multiplex assay against HEK293T
Format: toxicity, cell-based
Conditions: human
Outline: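 Phenotypes for tubulin, mitochondrial mass and membrane permeability are expressed as per cents of healthy-nucleus cells. Cells were stained live at seeding with Hoechst33342, BioTracker Green Microtubule Cytoskeleton Dye, MitoTracker Red and Annexin V Alexa Fluor 680, then imaged after compound addition on a CQ1 microscope at 37°C and 5% CO2. Machine-learning gating in CellPathfinder separated Hoechst high-intensity objects from normal cells, divided normal cells by nuclear state (healthy, pyknosed, fragmented) and divided pyknosed cells into mitotic or apoptotic.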

[1] = 12 h, 1 µM, compound concentration 1 uM, replicate 1
[2] = 12 h, 1 µM, compound concentration 1 uM, replicate 2
[3] = 12 h, 10 µM, compound concentration 10 uM, replicate 1
[4] = 12 h, 10 µM, compound concentration 10 uM, replicate 2
[5] = 24 h, 1 µM, compound concentration 1 uM, replicate 1
[6] = 24 h, 1 µM, compound concentration 1 uM, replicate 2
[7] = 24 h, 10 µM, compound concentration 10 uM, replicate 1
[8] = 24 h, 10 µM, compound concentration 10 uM, replicate 2
[9] = 48 h, 1 µM, compound concentration 1 uM, replicate 1
[10] = 48 h, 1 µM, compound concentration 1 uM, replicate 2
[11] = 48 h, 10 µM, compound concentration 10 uM, replicate 1
[12] = 48 h, 10 µM, compound concentration 10 uM, replicate 2

## Cc1ccccc1C(=O)Nc1ccc(C(=O)N2CCCC(N(C)C)c3ccccc32)cc1.Cl (centres undefined)
[1]
  Population Apoptotic (%): 18%
  Population Fragmented Nuclei (%): 6%
  Population Healthy Nuclei (%): 80%
  Population Hoechst High Intensity Objects (%): 8%
  Population Membrane Permeable-Phenotype (%): 0%
  Population Mitochondria Different-Phenotype (%): 51%
  Population Mitotic Cells (%): 81%
  Population Normal (%): 91%
  Population Pyknosed Nuclei (%): 12%
  Population Tubulin-Different-Phenotype (%): 33%
  Total Cell Count: 519
[2]
  Population Apoptotic (%): 53%
  Population Fragmented Nuclei (%): 5%
  Population Healthy Nuclei (%): 79%
  Population Hoechst High Intensity Objects (%): 6%
  Population Mitochondria Different-Phenotype (%): 72%
  Population Mitotic Cells (%): 46%
  Population Normal (%): 93%
  Population Pyknosed Nuclei (%): 14%
  Population Tubulin-Different-Phenotype (%): 29%
  Total Cell Count: 412
[3]
  Population Apoptotic (%): 53%
  Population Fragmented Nuclei (%): 6%
  Population Healthy Nuclei (%): 70%
  Population Hoechst High Intensity Objects (%): 8%
  Population Membrane Permeable-Phenotype (%): 0%
  Population Mitochondria Different-Phenotype (%): 74%
  Population Mitotic Cells (%): 46%
  Population Normal (%): 91%
  Population Pyknosed Nuclei (%): 22%
  Population Tubulin-Different-Phenotype (%): 60%
  Total Cell Count: 233
[4]
  Population Apoptotic (%): 64%
  Population Fragmented Nuclei (%): 8%
  Population Healthy Nuclei (%): 72%
  Population Hoechst High Intensity Objects (%): 15%
  Population Mitochondria Different-Phenotype (%): 82%
  Population Mitotic Cells (%): 35%
  Population Normal (%): 84%
  Population Pyknosed Nuclei (%): 18%
  Population Tubulin-Different-Phenotype (%): 61%
  Total Cell Count: 285
[5]
  Population Apoptotic (%): 31%
  Population Fragmented Nuclei (%): 11%
  Population Healthy Nuclei (%): 79%
  Population Hoechst High Intensity Objects (%): 5%
  Population Membrane Permeable-Phenotype (%): 0%
  Population Mitochondria Different-Phenotype (%): 28%
  Population Mitotic Cells (%): 68%
  Population Normal (%): 94%
  Population Pyknosed Nuclei (%): 8%
  Population Tubulin-Different-Phenotype (%): 17%
  Total Cell Count: 727
[6]
  Population Apoptotic (%): 30%
  Population Fragmented Nuclei (%): 5%
  Population Healthy Nuclei (%): 83%
  Population Hoechst High Intensity Objects (%): 4%
  Population Mitochondria Different-Phenotype (%): 52%
  Population Mitotic Cells (%): 69%
  Population Normal (%): 95%
  Population Pyknosed Nuclei (%): 11%
  Population Tubulin-Different-Phenotype (%): 19%
  Total Cell Count: 567
[7]
  Population Apoptotic (%): 41%
  Population Fragmented Nuclei (%): 8%
  Population Healthy Nuclei (%): 70%
  Population Hoechst High Intensity Objects (%): 7%
  Population Membrane Permeable-Phenotype (%): 0%
  Population Mitochondria Different-Phenotype (%): 71%
  Population Mitotic Cells (%): 58%
  Population Normal (%): 92%
  Population Pyknosed Nuclei (%): 21%
  Population Tubulin-Different-Phenotype (%): 46%
  Total Cell Count: 268
[8]
  Population Apoptotic (%): 44%
  Population Fragmented Nuclei (%): 7%
  Population Healthy Nuclei (%): 73%
  Population Hoechst High Intensity Objects (%): 14%
  Population Mitochondria Different-Phenotype (%): 83%
  Population Mitotic Cells (%): 55%
  Population Normal (%): 85%
  Population Pyknosed Nuclei (%): 18%
  Total Cell Count: 285
[9]
  Population Apoptotic (%): 13%
  Population Fragmented Nuclei (%): 13%
  Population Healthy Nuclei (%): 78%
  Population Hoechst High Intensity Objects (%): 2%
  Population Membrane Permeable-Phenotype (%): 1%
  Population Mitochondria Different-Phenotype (%): 24%
  Population Mitotic Cells (%): 86%
  Population Normal (%): 97%
  Population Pyknosed Nuclei (%): 8%
  Population Tubulin-Different-Phenotype (%): 17%
  Total Cell Count: 1095
[10]
  Population Apoptotic (%): 34%
  Population Fragmented Nuclei (%): 10%
  Population Healthy Nuclei (%): 82%
  Population Hoechst High Intensity Objects (%): 4%
  Population Membrane Permeable-Phenotype (%): 0%
  Population Mitochondria Different-Phenotype (%): 30%
  Population Mitotic Cells (%): 65%
  Population Normal (%): 95%
  Population Pyknosed Nuclei (%): 6%
  Population Tubulin-Different-Phenotype (%): 14%
  Total Cell Count: 722
[11]
  Population Apoptotic (%): 55%
  Population Fragmented Nuclei (%): 10%
  Population Healthy Nuclei (%): 69%
  Population Hoechst High Intensity Objects (%): 6%
  Population Membrane Permeable-Phenotype (%): 0%
  Population Mitochondria Different-Phenotype (%): 69%
  Population Mitotic Cells (%): 44%
  Population Normal (%): 93%
  Population Pyknosed Nuclei (%): 20%
  Population Tubulin-Different-Phenotype (%): 49%
  Total Cell Count: 283
[12]
  Population Apoptotic (%): 63%
  Population Fragmented Nuclei (%): 9%
  Population Healthy Nuclei (%): 77%
  Population Mitochondria Different-Phenotype (%): 72%
  Population Mitotic Cells (%): 36%
  Population Pyknosed Nuclei (%): 12%
  Population Tubulin-Different-Phenotype (%): 41%
  Total Cell Count: 314
